Target: T1, C-C chemokine receptor type 3 (Homo sapiens, UniProt P51677)
T1 sequence (P51677 whole entry): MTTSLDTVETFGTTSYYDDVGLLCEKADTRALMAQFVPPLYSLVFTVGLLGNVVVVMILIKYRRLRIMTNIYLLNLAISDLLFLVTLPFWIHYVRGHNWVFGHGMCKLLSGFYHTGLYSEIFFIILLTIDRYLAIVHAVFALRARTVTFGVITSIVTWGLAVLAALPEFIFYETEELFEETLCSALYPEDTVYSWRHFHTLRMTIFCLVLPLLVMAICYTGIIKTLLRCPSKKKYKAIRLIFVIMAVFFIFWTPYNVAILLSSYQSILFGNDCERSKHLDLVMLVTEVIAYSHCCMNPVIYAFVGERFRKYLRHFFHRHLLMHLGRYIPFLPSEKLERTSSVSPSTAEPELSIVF
Experiment: Inhibition of [125I]eotaxin-1 binding to human chemokine receptor (hCCR3-C1)
Method in brief: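 K562 leukemia myelogenic blast cells transfected with human CCR3 (hCCR3-C1). Binding of the radioligand 125I-eotaxin-1 was measured in a scintillation proximity format. Controls: specific binding with no displacer added, and nonspecific binding with unlabeled eotaxin or test compound added. Bound radioactivity was counted by scintillation. Ki was obtained by iterative fitting of the data to a law-of-mass-action model.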

With `Cc1ccc(CCNCC(c2ccccc2)N2CCN(C)CC2)cc1` (stereo unspecified) the Ki was 11.6 µM.

— ChEMBL document CHEMBL1142703, “Novel ligands for the chemokine receptor-3 (CCR3): a receptor-modeling study based on 5D-QSAR” (J Med Chem, 2005)
